Assay results published in ChEMBL document CHEMBL1127023, “Nonpeptide angiotensin II receptor antagonists. Synthesis and biological activity of benzimidazoles” (J Med Chem, 1993).

Key:
Rattus norvegicus [1] = assay: In vivo inhibition of angiotensin II (0.1 ug/kg) induced increase in blood pressure in conscious male rat at 10 mg/kg for 3h/7h; format: functional
Procedure, shortened: (§1)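 Conscious male Jcl:Sprague-Dawley rats (300–400 g), femoral artery and vein cannulated under pentobarbital the day before. AII 100 ng/kg iv was given twice as control. Compound was dosed orally as a gum arabic suspension, then AII challenges were repeated. Pressor-response inhibition was read at 3 and 7 h after dosing, from duplicate experiments.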

[2] = In vitro for inhibition of specific binding of [125I]-angiotensin II (0.2 nM) to bovine adrenal cortex
[3] = biological target: Angiotensin II receptor (Rattus norvegicus) (UniProt P29089+P25095+P35351); assay: In vivo inhibition of angiotensin II (0.1 ug/kg) induced increase in blood pressure in conscious male rat at 3 mg/kg for 3h/7h.; format: functional, organism-based; parameters: dose 3 mg/kg; procedure, shortened: as §1
Rattus norvegicus [4] = assay: In vivo for inhibition of the Angiotensin II (0.1 ug/kg) induced increase in blood pressure in conscious male rat at 30 mg/kg for 3h/7h; format: functional; procedure, shortened: as §1
Rattus norvegicus [5] = assay: In vivo for inhibition of the Angiotensin II (0.1 ug/kg) induced increase in blood pressure in conscious male rat at 100 mg/kg for 3h/7h; format: functional; procedure, shortened: as §1
Rattus norvegicus [6] = assay: In vivo for inhibition of the Angiotensin II (0.1 ug/kg) induced increase in blood pressure in conscious male rat at 10 mg/kg for 0.5h/1h; format: functional
[7] = In vitro for inhibition of specific binding of [125I]-angiotensin II (0.02 nM) to bovine adrenal cortex; format: tissue-based, Bos taurus
Rattus norvegicus [8] = assay: In vivo inhibition of angiotensin II (0.1 ug/kg)-induced increase in blood pressure in conscious male rat at 10 mg/kg for 3h/7h; format: functional; procedure, shortened: as §1

Row | Compound | IC50 [2] | inhibition [3] | inhibition in vivo at 30 mg/kg (Rattus norvegicus [4]) | further results
1 | CCCCc1nc2c(C(=O)O)cccc2n1Cc1ccc(-c2ccccc2-c2nn[nH]n2)cc1 | > 10000 nM |  |  | inhibition in vivo at 10 mg/kg (Rattus norvegicus [1]): 19%
2 | CCCCc1nc2cc(OC)ccc2n1Cc1ccc(-c2ccccc2-c2nn[nH]n2)cc1 | 910 nM |  |  | inhibition in vivo at 100 mg/kg (Rattus norvegicus [5]): 84%; inhibition in vivo at 10 mg/kg (Rattus norvegicus [6]): 60%
3 | CCCCc1nc2ccccc2n1Cc1ccc(-c2ccccc2C(=O)O)cc1 | 1100 nM |  |  | inhibition in vivo at 100 mg/kg (Rattus norvegicus [5]): 45%; inhibition in vivo at 10 mg/kg (Rattus norvegicus [6]): 20%
4 | CCCCc1nc2cc(Cl)cc(C(=O)O)c2n1Cc1ccc(-c2ccccc2-c2nn[nH]n2)cc1 |  | 23% |  | 
5 | CCCCc1nc2cc(C)cc(C(=O)O)c2n1Cc1ccc(-c2ccccc2-c2nn[nH]n2)cc1 | 1300 nM | 80% |  | 
6 | CCCCc1nc2cc(Cl)ccc2n1Cc1ccc(-c2ccccc2-c2nn[nH]n2)cc1 | 1500 nM |  | -8% | inhibition in vivo at 10 mg/kg (Rattus norvegicus [6]): 45%
7 | CCCCc1nc2ccc(C(=O)O)cc2n1Cc1ccc(-c2ccccc2-c2nn[nH]n2)cc1 | 9000 nM |  | 9% | 
8 | CCCCc1nc2c(C(=O)OC)cccc2n1Cc1ccc(-c2ccccc2-c2nn[nH]n2)cc1 | 7200 nM |  | 9% | 
9 | CCCCc1nc2ccc(OC)cc2n1Cc1ccc(-c2ccccc2-c2nn[nH]n2)cc1 | 1100 nM |  |  | inhibition in vivo at 100 mg/kg (Rattus norvegicus [5]): 5%; inhibition in vivo at 10 mg/kg (Rattus norvegicus [6]): 77%
10 | CCCCc1nc2cccc(CC(=O)O)c2n1Cc1ccc(-c2ccccc2-c2nn[nH]n2)cc1 | 2600 nM |  |  | 
11 | CCCCc1nc2cccc(OC)c2n1Cc1ccc(-c2ccccc2-c2nn[nH]n2)cc1 | 2800 nM | -6% |  | 
12 | CCCCc1nc2cc(C)cc(C(=O)OC)c2n1Cc1ccc(-c2ccccc2-c2nn[nH]n2)cc1 | 870 nM | 41% |  | 
13 | CCCCc1nc2ccc(C)c(C(=O)OCC)c2n1Cc1ccc(-c2ccccc2-c2nn[nH]n2)cc1 |  | 13% | 100% | IC50 [7]: 910 nM
14 | CCCCc1nc2ccc(Cl)cc2n1Cc1ccc(-c2ccccc2-c2nn[nH]n2)cc1 | 3100 nM |  | 18% | inhibition in vivo at 10 mg/kg (Rattus norvegicus [6]): 23%
15 | CCCCc1nc2cccc(C(=O)OCC)c2n1Cc1ccc(-c2ccccc2-c2nn[nH]n2)cc1 | 1400 nM | 51% |  | 
16 | CCCCc1nc2cccc(O)c2n1Cc1ccc(-c2ccccc2-c2nn[nH]n2)cc1 | 1100 nM | 2% | 56% | 
17 | CCCCc1nc2cccc(C(=O)O)c2n1Cc1ccc(-c2ccccc2-c2nnnn2C)cc1 | 3400 nM | 77% |  | 
18 | CCCCc1nc2cc(C(=O)O)ccc2n1Cc1ccc(-c2ccccc2-c2nn[nH]n2)cc1 | 5500 nM | 7% |  | 
19 | CCCCc1nc2ccccc2n1Cc1ccc(-c2ccccc2-c2nn[nH]n2)cc1 | 900 nM |  | 18% | inhibition in vivo at 10 mg/kg (Rattus norvegicus [8]): 13%; inhibition in vivo at 10 mg/kg (Rattus norvegicus [6]): 52%
20 | CCCCc1nc2c(C(N)=O)cccc2n1Cc1ccc(-c2ccccc2-c2nn[nH]n2)cc1 |  |  | 28% | 
21 | CCCCc1nc2cccc(CN(C)C)c2n1Cc1ccc(-c2ccccc2-c2nn[nH]n2)cc1 | 2400 nM | 12% |  | 
22 | CCCCOC(=O)c1cccc2nc(CCCC)n(Cc3ccc(-c4ccccc4-c4nn[nH]n4)cc3)c12 | 1200 nM | 9% | 78% | 

Second part, led by results:

Row | IC50 [2] | Compound | inhibition [3] | inhibition in vivo at 30 mg/kg (Rattus norvegicus [4]) | further results
23 | 450 nM | CCCCc1nc2cccc(CO)c2n1Cc1ccc(-c2ccccc2-c2nn[nH]n2)cc1 | 16% | 41% | 
24 | 250 nM | CCCCc1nc2cccc(CC(=O)OCC)c2n1Cc1ccc(-c2ccccc2-c2nn[nH]n2)cc1 | 24% | 82% | 
25 | 740 nM | CCCCc1nc2cc(C(=O)OC)ccc2n1Cc1ccc(-c2ccccc2-c2nn[nH]n2)cc1 |  |  | inhibition in vivo at 100 mg/kg (Rattus norvegicus [5]): -13%
26 | 340 nM | CCCCc1nc2ccc(C)c(C(=O)O)c2n1Cc1ccc(-c2ccccc2-c2nn[nH]n2)cc1 | 40% |  | 
27 | 440 nM | CCCCc1nc2ccc(C(=O)OC)cc2n1Cc1ccc(-c2ccccc2-c2nn[nH]n2)cc1 |  | 0% | 
28 | 330 nM | CCCCc1nc2cccc(C)c2n1Cc1ccc(-c2ccccc2-c2nn[nH]n2)cc1 | 8% |  | 
29 | 550 nM | CCCCc1nc2cccc(C(=O)O)c2n1Cc1ccc(-c2ccccc2-c2nn[nH]n2)cc1 | 91% |  | 
30 | 600 nM | CCCCc1nc2cccc(COC)c2n1Cc1ccc(-c2ccccc2-c2nn[nH]n2)cc1 | 54% |  | 
31 | 320 nM | CCCCc1nc2cccc(C(=O)OC)c2n1Cc1ccc(-c2ccccc2-c2nn[nH]n2)cc1 | 78% |  | 
32 | 440 nM | CCCCc1nc2cc(Cl)cc(C(=O)OC)c2n1Cc1ccc(-c2ccccc2-c2nn[nH]n2)cc1 | 57% |  | 
33 | 660 nM | CCCCc1nc2cccc(C(=O)O)c2n1Cc1ccc(-c2ccccc2C(=O)O)cc1 | 2% | 46% | 
34 | 540 nM | CCCCc1nc2cccc(C(=O)NC(C)C)c2n1Cc1ccc(-c2ccccc2-c2nn[nH]n2)cc1 |  |  | 
